Compound activity from PubChem.
TRPC4 inh: TRPC4 (mouse) channel inhibition; HEK293 TRPC4beta/mu-opioid, DAMGO-evoked Fluo4 calcium flux; active compounds read low; B-score at 10 µM; Q9QUQ5; 0.39% of 300,000 active;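 active = B-score over 3 SD under the library average, no early fluorescence shift, positive overall ratio signal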
Target sequence (Q9QUQ5 whole entry, looked up): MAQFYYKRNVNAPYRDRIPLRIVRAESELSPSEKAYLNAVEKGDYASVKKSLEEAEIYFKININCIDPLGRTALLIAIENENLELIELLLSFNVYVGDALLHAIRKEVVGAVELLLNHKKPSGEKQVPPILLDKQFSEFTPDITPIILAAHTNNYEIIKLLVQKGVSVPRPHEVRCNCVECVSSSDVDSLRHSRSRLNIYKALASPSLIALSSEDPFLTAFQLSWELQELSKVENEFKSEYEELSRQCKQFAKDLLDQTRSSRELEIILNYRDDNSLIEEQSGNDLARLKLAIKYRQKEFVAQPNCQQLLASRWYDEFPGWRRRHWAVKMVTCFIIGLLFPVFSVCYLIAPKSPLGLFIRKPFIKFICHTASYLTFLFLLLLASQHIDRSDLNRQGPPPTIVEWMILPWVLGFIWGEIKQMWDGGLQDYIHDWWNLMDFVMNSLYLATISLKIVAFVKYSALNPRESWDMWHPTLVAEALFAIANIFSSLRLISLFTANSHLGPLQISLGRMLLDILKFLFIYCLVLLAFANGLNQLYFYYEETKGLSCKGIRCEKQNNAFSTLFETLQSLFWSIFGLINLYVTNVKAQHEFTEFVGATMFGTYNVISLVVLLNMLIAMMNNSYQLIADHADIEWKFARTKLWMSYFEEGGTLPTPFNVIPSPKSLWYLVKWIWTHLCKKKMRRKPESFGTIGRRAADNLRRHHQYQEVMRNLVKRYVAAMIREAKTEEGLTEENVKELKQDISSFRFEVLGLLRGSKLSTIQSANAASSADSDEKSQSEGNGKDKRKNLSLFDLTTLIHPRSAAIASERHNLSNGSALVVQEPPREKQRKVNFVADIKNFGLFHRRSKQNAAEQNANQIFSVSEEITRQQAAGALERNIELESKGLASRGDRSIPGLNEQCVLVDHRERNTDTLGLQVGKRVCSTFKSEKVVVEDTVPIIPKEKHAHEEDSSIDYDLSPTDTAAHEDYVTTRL
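Test system – stable TRPC4beta/mu-opioid receptor HEK293 cells · Probe or stimulus – DAMGO, a submaximal dose followed by a maximal one · Dosing – one concentration per compound · Signal – Fluo4 calcium fluorescence by kinetic imaging, 5 s 1 Hz baseline · Evaluation – per-well B score of integrated baseline-normalized Fluo4 ratio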
TRPC6 activator: activates the mouse TRPC6 cation channel. HEK293-TRPC6 membrane potential dye fluorescence; active compounds read high. AID 2550. 0.13% of 310,000 active. B-score at 10 µM;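 active = B-score of the integrated fluorescence ratio above library mean plus 3 SD, and starting fluorescence ratio within library mean plus 5 SD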;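 also: higher score means more depolarization so channel activation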
TRPC4 potent: allosteric potentiators of mouse TRPC4 channel; Q9QUQ5; HEK293 TRPC4beta/mu-opioid, DAMGO EC20, Fluo-4 Ca2+ flux; active compounds read high; B-score at 10 µM; 0.42% of 310,000 active; AID 2227;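 active = B-score of calcium response area above 5 SD of library B-scores, with initial fluorescence ratio within 5 SD of library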;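 also: B-score of integrated fluorescence ratio over time as area under calcium response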
TRPC4 agonist: TRPC4 (mouse) channel activation. AID 2237. HEK293 TRPC4beta/mu-opioid, Fluo4 calcium fluorescence; active compounds read high. 0.49% of 310,000 active. Q9QUQ5. B-score at 10 µM;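 active = B-score above 5 SD of library B-scores, and initial fluorescence ratio not above library mean plus 5 SD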;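 also: positive B-score marks a calcium rise read as TRPC4 activation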
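Assay system: HEK293 stable line with TRPC4beta plus mu-opioid receptor; schedule: 45 min room-temperature Fluo4 loading, 110 s read; technique: kinetic Fluo4 calcium fluorescence; evaluation: integrated baseline-normalised fluorescence ratio, converted to per-well B score; controls: buffer (low) and maximal DAMGO (high)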
TRPC6 inh: mouse TRPC6 channel inhibition. HEK293-TRPC6, membrane potential dye, ACh-evoked depolarization; active compounds read low. Q61143. 1.1% of 310,000 active. B-score at 10 µM;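 active = B-score under library mean minus 3 SD, initial fluorescence not abnormally high, positive integrated signal ratio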;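 also: B-score derived from integrated fluorescence ratio over the kinetic read; more negative B-score means stronger inhibition of depolarization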
TRPC4 sel inh 2: second selectivity test of TRPC6 inhibitors: effect on mouse TRPC4 | shares compounds with TRPC6 inh | HEK293 TRPC4/MOR, membrane potential dye fluorescence; channel activated by saturating DAMGO dose | inhibition, % at 10 µM | 42% of 920 active | AID 2776;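 active = compounds whose fluorescence signal differed from control wells by over 3 SD, either direction, in both duplicate plates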
TRPC4 spec: mouse TRPC4 off-target activity of TRPC6 inhibitors | shares compounds with TRPC6 inh | HEK293 TRPC4/mu-opioid, membrane potential fluorescence | activity change, negative = inhibition, % at 10 µM | 61% of 920 active | AID 2777;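 active = rise or fall in signal beyond 3 SD of buffer-only wells in both replicate plates, either sign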;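 also: integrated kinetic ratio of fluorescence range over baseline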
HEK293 MPD ctr 2-1: second check of TRPC6 inhibitor effects in parental HEK293 cells. parental HEK293 membrane potential dye fluorescence; maximal acetylcholine challenge after compound addition. AID 2779. shares compounds with TRPC6 inh. 31% of 920 active. signal change vs control, % at 10 µM;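 active = membrane potential signal moving either way by over 3 SD of the maximum-effect control, in both duplicate plates, meaning non-specific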
HEK293 MPD ctr-1: counter-screen for TRPC6 inhibitors: effect in parental HEK293 cells; shares compounds with TRPC6 inh; parental HEK293 membrane potential dye fluorescence; membrane potential signal change, % at 10 µM; 60% of 920 active; AID 2780;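 active = membrane potential signal shifting up or down by more than 3 SD of buffer-only wells, on both duplicate plates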
HEK293 MPD ctr-2: checks TRPC6 modulator effects in parental HEK293 cells; shares compounds with TRPC6 inh; membrane potential dye fluorescence; membrane potential signal change, % at 10 µM; 51% of 2,400 active; AID 488924;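 active = membrane potential signal moves up or down beyond 5 SD from buffer-only wells, on both duplicate plates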
HEK293 MPD ctr 2-2: parental HEK293 nonspecific activity of TRPC6 modulators, second screen. membrane potential dye fluorescence; after compound, maximal acetylcholine stimulation. inhibition, % at 10 µM. shares compounds with TRPC6 inh. 14% of 2,400 active;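 active = membrane potential signal drops by more than 5 SD from the mean control signal, in both duplicate plates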;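 also: plate controls were acetylcholine ECmax control wells for no effect and buffer only wells for full effect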
TRPC4/MOR mod: selectivity of TRPC6 modulators against mouse TRPC4. shares compounds with TRPC6 inh. percent change from control (negative = decrease, positive = increase), % at 10 µM. 69% of 2,400 active. HEK293 TRPC4/mu-opioid, membrane potential fluorescence;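 active = membrane potential signal moved up or down beyond 5 SD of buffer control wells, in both duplicate plates, actives on both sides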;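 also: plate controls were assay buffer wells for no effect and DAMGO maximal-effect wells for full effect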
TRPC4/MOR inh 2: second check of whether TRPC6 modulators also affect mouse TRPC4. shares compounds with TRPC6 inh. HEK293 TRPC4/mu-opioid, membrane potential dye fluorescence; stimulated with maximal-effect DAMGO. inhibition, % at 10 µM. 55% of 2,400 active. AID 488928;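 active = drop in membrane potential signal beyond 5 SD of the control wells in both duplicate plates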;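 also: TRPC4 counter screen for TRPC6 hits run under conditions tuned for TRPC6 not TRPC4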
TRPC6 inh conf: mouse TRPC6 inhibitor confirmation. shares compounds with TRPC6 inh. HEK293-TRPC6, membrane potential dye, ACh-evoked depolarization. inhibition, % at 10 µM. 43% of 3,300 active. AID 488960;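 active = fluorescence ratio falls more than 5 SD below the full-stimulation control mean, in both duplicate runs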;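 also: integrated fluorescence ratio of peak minus minimum over baseline after agonist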
TRPC6 act conf: mouse TRPC6 activator confirmation; HEK293-TRPC6 membrane potential dye fluorescence, FDSS; 11% of 2,800 active; activation, % at 10 µM; shares compounds with TRPC6 inh;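 active = ratio signal rise beyond 5 SD above unstimulated control wells' mean, seen in both duplicate runs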;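 also: plate controls were buffer EC0 wells for no effect and acetylcholine ECmax response for full effect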
Starred values were filed as active, the others as inactive; i = inactive; nt = not tested or not shown. The list is not random: actives were taken first. Their share in the collection is about 2.3%.

SMILES	TRPC4 inh	TRPC6 activator	TRPC4 potent	TRPC4 agonist	TRPC6 inh	HEK293 MPD ctr-2	HEK293 MPD ctr 2-2	TRPC4/MOR mod	TRPC4/MOR inh 2	TRPC6 inh conf	TRPC6 act conf	others
CC1CCN(C(=O)c2cccc(S(=O)(=O)N3CCCCC3)c2)CC1	i	13*	i	i	-8.3*	108%*	i	20%*	i	73%*	106%*
COc1cccc(CN2CCNC(=O)C2CC(=O)NCCOc2cccnc2)c1 (stereo not given)	i	i	i	i	i	nt	nt	nt	nt	nt	nt
O=C(NCc1ccccc1Cl)c1ccc(CSc2nc3ccncc3[nH]2)cc1	i	i	i	i	i	nt	nt	nt	nt	nt	nt
CNC(=O)c1cc2c(=O)n3cc(C)ccc3nc2n(C(C)C)c1=N	i	i	i	i	-7.5*	-157%*	111%*	-48%*	51%*	84%*	i
COC(=O)c1ccc(NC(=O)c2snnc2-c2ccccc2)cc1	i	i	i	i	-7.3*	nt	nt	nt	nt	93%*	nt	TRPC4 sel inh 2=i;TRPC4 spec=i;HEK293 MPD ctr 2-1=i;HEK293 MPD ctr-1=i
N=c1n(CCN2CCCC2)c2ccccc2n1CC(O)c1ccc(Cl)c(Cl)c1 (stereo not given)	i	i	i	i	-5.8*	i	i	i	47%*	52%*	i
CCN1CCN(c2c(C=O)c(Cl)nc3ccc(OC)cc23)CC1	i	i	i	78*	-7.5*	-276%*	72%*	i	54%*	58%*	i
COc1cc(S(=O)(=O)N2CCN(c3ccccc3F)CC2)ccc1Cl	i	i	i	i	-5*	i	i	i	i	i	i
NC(=O)NC(=O)C(Nc1ccc2c(c1)CCC2)c1ccccc1 (stereo not given)	i	i	i	i	-7.2*	nt	nt	nt	nt	i	i	TRPC4 sel inh 2=i;TRPC4 spec=i;HEK293 MPD ctr 2-1=i;HEK293 MPD ctr-1=i
COCCNC(=O)CNC(=S)N(CCCN1CCOCC1)Cc1cccs1	i	i	i	i	i	nt	nt	nt	nt	nt	nt
Cc1ccc2nc(C)c3c(c2c1)N(c1ccc(F)cc1)CC3	-6*	i	i	i	-9.6*	nt	nt	nt	nt	105%*	i	TRPC4 sel inh 2=34%*;TRPC4 spec=i;HEK293 MPD ctr 2-1=27%*;HEK293 MPD ctr-1=-194%*
N#Cc1ccc(-c2nc3ccc(Br)cc3c(=O)n2O)cc1	i	i	i	i	i	nt	nt	nt	nt	nt	nt
CCN(CC)CCN1C(=O)c2cccc3cc(N)cc(c23)C1=O	i	i	i	i	-5.5*	531%*	i	-32%*	61%*	48%*	i
O=S(=O)(NCc1ccccn1)c1ccc2ccccc2c1	i	i	i	i	i	nt	nt	nt	nt	nt	nt
